# Columns and labels:
# Assay type in all cases: functional
# Mucor mucedo [1] = test: Antifungal activity against Mucor mucedo ATCC 7941 assessed as growth inhibition at pH 7 incubated for 20 hrs in absence of 10% beef serum; details: ATCC 7941, 20 h, read-out: MIC100
# Method in brief: (§1)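 Agar dilution in Sabouraud dextrose agar at pH 5.6 or 7.0, with or without 10% beef serum. C. albicans and M. mucedo were incubated 20 h at 37°; A. niger and T. mentagrophytes 5 days at 28°. The value is the minimal µg/ml giving 100% inhibition. Steps were 1 µg/ml up to 10, 2 up to 20, then 10 up to 100 µg/ml maximum.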
# [2] = test system: Trichophyton mentagrophytes; test: Antifungal activity against Trichophyton mentagrophytes ATCC 9129 assessed as ratio of glutathione to compound at pH 7 incubated for 5 days in absence of 10% beef serum
# Method in brief: (§2)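 Sabouraud agar at pH 7.0 without beef serum. The toxicant was added at one increment above its minimal inhibitory level for each organism. Cystine, cysteine or glutathione was added at molar ratios of 1:1 to 10:1 versus toxicant, in 1-equiv steps. Plates were inoculated and incubated at 37° for 20 h (C. albicans, M. mucedo) or 28° for 5 days (A. niger, T. mentagrophytes), then scored for growth.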
# Mucor mucedo [3] = test: Antifungal activity against Mucor mucedo ATCC 7941 assessed as growth inhibition at pH 5.6 incubated for 20 hrs in absence of 10% beef serum; details: ATCC 7941, 20 h, read-out: MIC100; method in brief: as §1
# [4] = test system: Trichophyton mentagrophytes; test: Antifungal activity against Trichophyton mentagrophytes ATCC 9129 assessed as growth inhibition at pH 5.6 incubated for 5 days in absence of 10% beef serum; details: ATCC 9129, 120 h, read-out: MIC100; method in brief: as §1
# [5] = test system: Trichophyton mentagrophytes; test: Antifungal activity against Trichophyton mentagrophytes ATCC 9129 assessed as ratio of cystine to compound at pH 7 incubated for 5 days in absence of 10% beef serum; method in brief: as §2
# Mucor mucedo [6] = test: Antifungal activity against Mucor mucedo ATCC 7941 assessed as ratio of cystine to compound at pH 7 incubated for 20 hrs in absence of 10% beef serum; method in brief: as §2
# Mucor mucedo [7] = test: Antifungal activity against Mucor mucedo ATCC 7941 assessed as ratio of glutathione to compound at pH 7 incubated for 20 hrs in absence of 10% beef serum; method in brief: as §2
# [8] = test system: Trichophyton mentagrophytes; test: Antifungal activity against Trichophyton mentagrophytes ATCC 9129 assessed as ratio of cysteine to compound at pH 7 incubated for 5 days in absence of 10% beef serum; method in brief: as §2
# [9] = test system: Trichophyton mentagrophytes; test: Antifungal activity against Trichophyton mentagrophytes ATCC 9129 assessed as growth inhibition at pH 7 incubated for 5 days in absence of 10% beef serum; details: ATCC 9129, 120 h, read-out: MIC100; method in brief: as §1
# Mucor mucedo [10] = test: Antifungal activity against Mucor mucedo ATCC 7941 assessed as ratio of cysteine to compound at pH 7 incubated for 20 hrs in absence of 10% beef serum; method in brief: as §2
# Aspergillus niger [11] = test: Antifungal activity against Aspergillus niger ATCC 1004 assessed as ratio of cysteine to compound at pH 7 incubated for 5 days in absence of 10% beef serum; method in brief: as §2
# Candida albicans [12] = test: Antifungal activity against Candida albicans ATCC 10231 assessed as ratio of cysteine to compound at pH 7 incubated for 20 hrs in absence of 10% beef serum; method in brief: as §2
# [13] = test system: Trichophyton mentagrophytes; test: Antifungal activity against Trichophyton mentagrophytes ATCC 9129 assessed as growth inhibition at pH 7 incubated for 5 days in presence of 10% beef serum; details: ATCC 9129, 120 h, read-out: MIC100; method in brief: as §1
# Mucor mucedo [14] = test: Antifungal activity against Mucor mucedo ATCC 7941 assessed as growth inhibition at pH 7 incubated for 20 hrs in presence of 10% beef serum; details: ATCC 7941, 20 h, read-out: MIC100; method in brief: as §1
# Candida albicans [15] = test: Antifungal activity against Candida albicans ATCC 10231 assessed as growth inhibition at pH 5.6 incubated for 20 hrs in presence of 10% beef serum; details: ATCC 10231, 20 h, read-out: MIC100; method in brief: as §1
# Aspergillus niger [16] = test: Antifungal activity against Aspergillus niger ATCC 1004 assessed as growth inhibition at pH 5.6 incubated for 5 days in presence of 10% beef serum; details: ATCC 1004, 120 h, read-out: MIC100; method in brief: as §1
# Aspergillus niger [17] = test: Antifungal activity against Aspergillus niger ATCC 1004 assessed as growth inhibition at pH 5.6 incubated for 5 days in absence of 10% beef serum; details: ATCC 1004, 120 h, read-out: MIC100; method in brief: as §1
# Aspergillus niger [18] = test: Antifungal activity against Aspergillus niger ATCC 1004 assessed as growth inhibition at pH 7 incubated for 5 days in absence of 10% beef serum; details: ATCC 1004, 120 h, read-out: MIC100; method in brief: as §1
# Candida albicans [19] = test: Antifungal activity against Candida albicans ATCC 10231 assessed as growth inhibition at pH 5.6 incubated for 20 hrs in absence of 10% beef serum; details: ATCC 10231, 20 h, read-out: MIC100; method in brief: as §1
# Candida albicans [20] = test: Antifungal activity against Candida albicans ATCC 10231 assessed as growth inhibition at pH 7 incubated for 20 hrs in presence of 10% beef serum; details: ATCC 10231, 20 h, read-out: MIC100; method in brief: as §1
# Candida albicans [21] = test: Antifungal activity against Candida albicans ATCC 10231 assessed as growth inhibition at pH 7 incubated for 20 hrs in absence of 10% beef serum; details: ATCC 10231, 20 h, read-out: MIC100; method in brief: as §1
# Aspergillus niger [22] = test: Antifungal activity against Aspergillus niger ATCC 1004 assessed as ratio of cystine to compound at pH 7 incubated for 5 days in absence of 10% beef serum; method in brief: as §2
# Aspergillus niger [23] = test: Antifungal activity against Aspergillus niger ATCC 1004 assessed as growth inhibition at pH 7 incubated for 5 days in presence of 10% beef serum; details: ATCC 1004, 120 h, read-out: MIC100; method in brief: as §1
# Candida albicans [24] = test: Antifungal activity against Candida albicans ATCC 10231 assessed as ratio of glutathione to compound at pH 7 incubated for 20 hrs in absence of 10% beef serum; method in brief: as §2
# Mucor mucedo [25] = test: Antifungal activity against Mucor mucedo ATCC 7941 assessed as growth inhibition at pH 5.6 incubated for 20 hrs in presence of 10% beef serum; details: ATCC 7941, 20 h, read-out: MIC100; method in brief: as §1
# Aspergillus niger [26] = test: Antifungal activity against Aspergillus niger ATCC 1004 assessed as ratio of glutathione to compound at pH 7 incubated for 5 days in absence of 10% beef serum; method in brief: as §2
# [27] = test system: Trichophyton mentagrophytes; test: Antifungal activity against Trichophyton mentagrophytes ATCC 9129 assessed as growth inhibition at pH 5.6 incubated for 5 days in presence of 10% beef serum; details: ATCC 9129, 120 h, read-out: MIC100; method in brief: as §1
# Candida albicans [28] = test: Antifungal activity against Candida albicans ATCC 10231 assessed as ratio of cystine to compound at pH 7 incubated for 20 hrs in absence of 10% beef serum; method in brief: as §2
Structure (SMILES),MIC (Mucor mucedo [1]) [µg/mL],Ratio [2],MIC (Mucor mucedo [3]) [µg/mL],MIC [4] [µg/mL],Ratio [5],Ratio (Mucor mucedo [6]),Ratio (Mucor mucedo [7]),Ratio [8],MIC [9] [µg/mL],Ratio (Mucor mucedo [10]),other results
COC(=O)/C=C/CSC,80,<1,70,90,>10,>10,<1,<1,70,<1,
COC(=O)/C=C/CBr,10,9,6,3,>10,>10,8,10,5,4,Ratio (Aspergillus niger [11]): <1; Ratio (Candida albicans [12]): 2; MIC [13]: 6 µg/mL; MIC (Mucor mucedo [14]): 14 µg/mL; MIC (Candida albicans [15]): 30 µg/mL; MIC (Aspergillus niger [16]): 50 µg/mL; MIC (Aspergillus niger [17]): 50 µg/mL; MIC (Aspergillus niger [18]): 50 µg/mL; MIC (Candida albicans [19]): 30 µg/mL; MIC (Candida albicans [20]): 30 µg/mL; MIC (Candida albicans [21]): 30 µg/mL; Ratio (Aspergillus niger [22]): >10; MIC (Aspergillus niger [23]): 60 µg/mL; Ratio (Candida albicans [24]): 3; MIC (Mucor mucedo [25]): 8 µg/mL; Ratio (Aspergillus niger [26]): <1; MIC [27]: 5 µg/mL; Ratio (Candida albicans [28]): >10
